Rows were chosen to be rich in hits. Some 4.9% of all compounds tested hit in one or more screens of this group.
STAT1 inh: STAT1 signaling inhibition | NIH 3T3 STAT1-luciferase reporter, IFN-gamma, luminescence | inhibition, % at 5.5 µM | 200,000 tested, 0.35% active;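 active = inhibition above a set limit, the mean inhibition across all tested compounds plus 3 SD, cut at about 34% in these data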;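 also: 0% = IFN-gamma with DMSO and 100% = IFN-gamma with 300 µM nifuroxazide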
STAT1 act: increases IFN-gamma driven STAT1 reporter signal. NIH 3T3 STAT1-luciferase reporter, luminescence; 100% = IFN-gamma alone, no compound. activation (% of control), % at 5.5 µM. 200,000 tested, 2.6% active. AID 932;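 active = activation above the screen-wide mean activation plus 3 SD, cut at about 130% in these data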;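 also: raw ratio to IFN-gamma control signal so 100% means no change and 0% no light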
STAT3 act: increases IL-6 driven STAT3 reporter signal; 190,000 tested, 0.91% active; activation (% of control), % at 5.6 µM; U3A cells, IL-6 STAT3-luciferase reporter, luminescence; 100% = signal with IL-6 EC80 alone;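 active = activation above the screen-wide mean of compound activation plus 3 SD, cut at about 130% in these data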;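 also: 0% = background luminescence of wells with medium and substrate only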
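Detection: reporter luminescence signal / Assay system: STAT1-lacking human U3A cells, STAT3 luciferase reporter / Incubation: compound pre-incubation 1 h before IL-6, then 6 h stimulation at 37 °C / Control set: IL-6-only high control / Read-out: % activation relative to IL-6 control / Probe or stimulus: Interleukin-6, 33 ng/mL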
STAT3 blocker: STAT3 signaling inhibition; AID 862; inhibition, % at 5.5 µM; 190,000 tested, 0.89% active; U3A cells, IL-6 STAT3-luciferase reporter, luminescence; host cell line lacks STAT1;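 active = inhibition above the mean inhibition across all screened compounds plus 3 SD, cut at about 44% in these data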;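 also: 0% = DMSO only wells and 100% = 100 µM nifuroxazide control wells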
NF-kB expr up: NF-kB expression increase, human neuronal cells. NF-kB reporter expression; stronger effect = higher value. fold change at 12.5 µM. 190,000 tested, 1.6% active. AID 1239; in the data active = fold change above about 3.3
APP 5'UTR act: activates APP 5'UTR luciferase reporter. 190,000 tested, 1% active. SH-SY5Y APP 5'UTR luciferase reporter, luminescence; zero percent = DMSO vehicle wells. AID 1276. activation, % at 2 µM;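 active = activation above a set limit, based on mean plus 3 SD of controls, cut at about 140% in these data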
STAT1 act conf: confirmation of STAT1 signaling activators. shares compounds with STAT1 act. NIH 3T3 STAT1-luciferase reporter, IFN-gamma potentiation, luminescence; 100% = IFN-gamma EC80 alone, no compound. activation (% of control), % at 5.7 µM. 1,200 tested, 97% active. AID 1262;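 active = activation above a set limit carried over from the earlier primary STAT1 screen, cut at about 140% in these data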;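 also: simple ratio to median IFN-gamma plus DMSO wells so 0% means no light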
NFkB act STAT1ct: counter-screen for STAT1 activators: NF-kappaB activation; activation (% of control), % at 5.7 µM; AID 1306; 1,200 tested, 43% active; shares compounds with STAT1 act; HEK293T NF-kB luciferase reporter, TNF-alpha stimulated, luminescence; 100% = TNF-alpha with vehicle only;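 active = activation above the mean of solvent-only control wells plus 3 SD, set per campaign, cut at about 130% in these data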;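 also: TNF-alpha given at a submaximal dose yielding about 80% of full reporter signal; values are well signal over median control so 100% means no change and 0% no light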
STAT3 act 2: human STAT3 activation in STAT1 activator counter-screen. shares compounds with STAT1 act. U3A cells STAT3-luciferase reporter, IL-6, luminescence; cells lack STAT1; 100 = IL-6 alone, no compound effect. activation (% of control), % at 5.7 µM. 1,200 tested, 46% active. AID 1316;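 active = activation above the solvent-only control well mean plus 3 SD, set per plate batch, cut at about 110% in these data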;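 also: 0% = no luminescence and 100% = median IL-6 plus DMSO wells; higher means more STAT3 reporter activation so hits are non-selective activators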
An asterisk follows results filed as active.

`Cc1ccc(/C=N/Nc2ccc(C(=O)O)cc2)o1` gave STAT1 inh -27.1, STAT1 act 124.9, STAT3 act 121.8, STAT3 blocker -22.2, NF-kB expr up 2.99 and APP 5'UTR act 124.6.
`O=C1CNC(=S)N1c1nc(-c2ccccc2)cs1` gave STAT1 inh -59.8, STAT1 act 153.5*, STAT3 act 102.8, STAT3 blocker -1.1, NF-kB expr up 1.71, APP 5'UTR act 55.8, STAT1 act conf 188.2*, NFkB act STAT1ct 130.8 and STAT3 act 2 115.1*.
COC(=O)CSc1nc2cc3c(cc2cc1C#N)OCO3 was read as STAT1 inh -60.5, STAT1 act 155.2*, STAT3 act 108.3, STAT3 blocker -0.5, NF-kB expr up 6.76*, APP 5'UTR act 170.0*, STAT1 act conf 264.5*, NFkB act STAT1ct 146.9* and STAT3 act 2 117.2*.
COc1ccc2nc(Nc3nc(C)c(C(C)=O)s3)sc2c1 was read as STAT1 inh -65.9, STAT1 act 163.7*, STAT3 act 110.1, STAT3 blocker -7.7, NF-kB expr up 2.56, APP 5'UTR act 46.1, STAT1 act conf 179.6*, NFkB act STAT1ct 132.3 and STAT3 act 2 101.3.
`CCN(CC)CC(=O)NCc1cc(-c2ccc(OC)cc2)no1` gave STAT1 inh -1.7, STAT1 act 101.6, STAT3 act 101.4, STAT3 blocker 3.2, NF-kB expr up 0.95 and APP 5'UTR act 1.6.
COc1ccc(/C=C2\SC(=O)N(CCNC(=O)C3CC4C=CC3C4)C2=O)cc1 (stereo not drawn) was read as STAT1 inh -63.8, STAT1 act 158.6*, STAT3 act 124.8, STAT3 blocker -27.5, NF-kB expr up 9.48*, APP 5'UTR act 202.5*, STAT1 act conf 146.1*, NFkB act STAT1ct 149.9* and STAT3 act 2 133.9*.
`COc1ccc(S(=O)(=O)N2CCOCC2)cc1NC(=O)c1ccccc1-c1ccc(C(F)(F)F)cc1` gave STAT1 inh -1.6, STAT1 act 101.4, STAT3 act 85.4, STAT3 blocker 18.3, NF-kB expr up 1.21 and APP 5'UTR act 3.5.
Screening N#Cc1cnc(SCCc2ccccc2)nc1N returned STAT1 inh -25.8, STAT1 act 123.8, STAT3 act 91.5, STAT3 blocker 13.3, NF-kB expr up 1.22 and APP 5'UTR act 20.4.
For CC(/C=N/NC(=O)c1cccs1)=C\c1ccco1 the results were STAT1 inh -73.2, STAT1 act 171.4*, STAT3 act 102.2, STAT3 blocker 2.5, NF-kB expr up 5.55*, APP 5'UTR act 160.1*, STAT1 act conf 172.6*, NFkB act STAT1ct 128.0 and STAT3 act 2 109.5.
`Clc1ccc(-c2cnc(Oc3ccccc3)nc2)cc1` gave STAT1 inh -59.1, STAT1 act 152.8*, STAT3 act 99.7, STAT3 blocker 1.9, NF-kB expr up 2.35, APP 5'UTR act 137.9*, STAT1 act conf 189.7*, NFkB act STAT1ct 141.6* and STAT3 act 2 108.7.
`COc1ccc2cc(CCNC(=O)c3cccs3)c(=O)[nH]c2c1` gave STAT1 inh -65.1, STAT1 act 159.1*, STAT3 act 97.2, STAT3 blocker 3.1, NF-kB expr up 6.07*, APP 5'UTR act 103.8, STAT1 act conf 192.7*, NFkB act STAT1ct 140.3* and STAT3 act 2 109.9.
Screening CCOC(=O)CSc1nc2cc3c(cc2cc1C#N)OCO3 returned STAT1 inh -60.9, STAT1 act 155.3*, STAT3 act 113.9, STAT3 blocker -11.5, NF-kB expr up 4.08*, APP 5'UTR act 111.8, STAT1 act conf 222.7*, NFkB act STAT1ct 143.5* and STAT3 act 2 115.4*.
Screening Cc1cc(NC(=O)Nc2ccccc2F)ccc1Br returned STAT1 inh -93.1, STAT1 act 181.1*, STAT3 act 93.0, STAT3 blocker 13.2, NF-kB expr up 6.66*, APP 5'UTR act 212.7*, STAT1 act conf 231.8*, NFkB act STAT1ct 141.1* and STAT3 act 2 111.6*.
Cc1nc(NC(=O)c2csc3ccccc23)sc1C was read as STAT1 inh -82.5, STAT1 act 175.5*, STAT3 act 96.4, STAT3 blocker 10.5, NF-kB expr up 7.52*, APP 5'UTR act 150.9*, STAT1 act conf 255.6*, NFkB act STAT1ct 137.3* and STAT3 act 2 110.9*.
`C/C(CCN1CCc2nc(-c3ccccc3)c(-c3ccccc3)cc2C1)=N\O[C@@H](C)c1cn([C@H](CO)Cc2ccccc2)nn1` gave STAT1 inh -1.9, STAT1 act 101.7, STAT3 act 100.9, STAT3 blocker -3.9, NF-kB expr up 0.63 and APP 5'UTR act 9.3.
Screening CN(C(=O)c1cc2ccccc2oc1=O)C1(C)CCS(=O)(=O)C1 (stereo not drawn) returned STAT1 inh -6.7, STAT1 act 104.5, STAT3 act 101.0, STAT3 blocker 9.4, NF-kB expr up 1.2 and APP 5'UTR act -7.8.
For COC(=O)c1cc(C(=O)Nc2ccc(S(N)(=O)=O)cc2)cc([N+](=O)[O-])c1 the results were STAT1 inh -1.3, STAT1 act 100.9, STAT3 act 96.5, STAT3 blocker 9.4, NF-kB expr up 1.14 and APP 5'UTR act 2.7.
`Nc1ccccc1Nc1cc(-c2ccccc2)[nH]n1` gave STAT1 inh -133.6, STAT1 act 225.3*, STAT3 act 75.5, STAT3 blocker 30.6, NF-kB expr up 4.68*, APP 5'UTR act 17.5, STAT1 act conf 179.4*, NFkB act STAT1ct 83.3 and STAT3 act 2 91.5.
For CSc1ccc(/C=C/C(=O)c2ccc(NC(=O)C(C)C)cc2)cc1 the results were STAT1 inh 0.3, STAT1 act 99.7, STAT3 act 93.7, STAT3 blocker 13.7, NF-kB expr up 1.1 and APP 5'UTR act 7.3.
Screening CC(=O)OCC(=O)Nc1ccc(N=Nc2ccccc2)cc1 returned STAT1 inh -69.1, STAT1 act 162.3*, STAT3 act 92.9, STAT3 blocker 11.0, NF-kB expr up 4.89*, APP 5'UTR act 110.0, STAT1 act conf 189.7*, NFkB act STAT1ct 135.0* and STAT3 act 2 113.8*.

Compound activity as filed in PubChem.
